Data as given in ChEMBL document CHEMBL1133729, “Design, synthesis, and structure-activity relationships of phthalimide-phenylpiperazines: a novel series of potent and selective alpha(1)(a)-adrenergic receptor antagonists” (J Med Chem, 2000).
pKi: −log10 of the molar value.

Columns and labels:
[1] = molecular target: T1, Alpha-1D adrenergic receptor (Homo sapiens, UniProt P25100); assay: Binding affinity towards cloned human alpha-1D adrenergic receptor was determined using [125]-HEAT as radioligand
T1 sequence (P25100 whole entry): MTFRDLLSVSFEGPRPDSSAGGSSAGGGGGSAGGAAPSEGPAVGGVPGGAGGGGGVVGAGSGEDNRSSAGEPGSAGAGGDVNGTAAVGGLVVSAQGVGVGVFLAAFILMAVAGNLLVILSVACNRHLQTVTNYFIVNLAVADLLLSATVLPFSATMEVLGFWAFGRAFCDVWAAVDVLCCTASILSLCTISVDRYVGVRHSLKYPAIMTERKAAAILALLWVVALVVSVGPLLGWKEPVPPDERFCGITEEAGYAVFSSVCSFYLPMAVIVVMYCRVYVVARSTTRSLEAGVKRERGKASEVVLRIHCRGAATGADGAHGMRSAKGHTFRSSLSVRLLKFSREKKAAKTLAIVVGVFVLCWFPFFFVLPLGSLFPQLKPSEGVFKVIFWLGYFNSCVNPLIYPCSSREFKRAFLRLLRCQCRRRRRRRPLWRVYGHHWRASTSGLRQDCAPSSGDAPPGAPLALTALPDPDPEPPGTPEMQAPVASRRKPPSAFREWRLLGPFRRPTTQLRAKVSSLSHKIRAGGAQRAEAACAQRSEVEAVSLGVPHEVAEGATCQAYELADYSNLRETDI
In short: (§1)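 Human α1a, α1b and α1d cDNAs transiently expressed in COS-1 cells (DEAE-dextran); membranes harvested 72 h post-transfection. Competition versus 50 pM [125I]HEAT (final), 0.1 pM–10 μM test compound in half-log steps, in TNE buffer pH 7.4. Membrane protein 0.1 μg (α1a, α1b) or 2.6 μg (α1d); 1 h at 25 °C. Filtration, scintillation counting; Ki = IC50/(1 + [L]/Kd). Ratios are subtype Ki over α1a Ki.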

[2] = molecular target: T2, Alpha-1B adrenergic receptor (Homo sapiens, UniProt P35368); assay: Binding affinity towards cloned human alpha-1B adrenergic receptor was determined using [125]-HEAT as radioligand; in short: as §1
T2 sequence (P35368 whole entry): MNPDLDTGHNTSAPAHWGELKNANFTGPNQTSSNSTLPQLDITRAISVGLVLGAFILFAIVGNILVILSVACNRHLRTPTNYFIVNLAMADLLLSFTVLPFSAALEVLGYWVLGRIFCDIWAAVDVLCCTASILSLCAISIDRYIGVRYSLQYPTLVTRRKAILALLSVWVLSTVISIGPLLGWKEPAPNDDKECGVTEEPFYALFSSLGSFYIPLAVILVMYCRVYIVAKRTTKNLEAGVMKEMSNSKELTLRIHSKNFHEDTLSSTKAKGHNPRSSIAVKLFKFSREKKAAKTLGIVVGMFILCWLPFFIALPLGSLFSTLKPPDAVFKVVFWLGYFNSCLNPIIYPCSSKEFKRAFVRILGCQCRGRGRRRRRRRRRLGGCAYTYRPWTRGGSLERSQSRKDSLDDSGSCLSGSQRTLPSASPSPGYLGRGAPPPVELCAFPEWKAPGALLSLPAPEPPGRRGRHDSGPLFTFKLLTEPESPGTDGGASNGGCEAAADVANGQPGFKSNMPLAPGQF

[3] = molecular target: T3, Alpha-1A adrenergic receptor (Homo sapiens, UniProt P35348); assay: Binding affinity towards cloned human alpha-1A adrenergic receptor was determined using [125]-HEAT as radioligand
T3 sequence (P35348 whole entry): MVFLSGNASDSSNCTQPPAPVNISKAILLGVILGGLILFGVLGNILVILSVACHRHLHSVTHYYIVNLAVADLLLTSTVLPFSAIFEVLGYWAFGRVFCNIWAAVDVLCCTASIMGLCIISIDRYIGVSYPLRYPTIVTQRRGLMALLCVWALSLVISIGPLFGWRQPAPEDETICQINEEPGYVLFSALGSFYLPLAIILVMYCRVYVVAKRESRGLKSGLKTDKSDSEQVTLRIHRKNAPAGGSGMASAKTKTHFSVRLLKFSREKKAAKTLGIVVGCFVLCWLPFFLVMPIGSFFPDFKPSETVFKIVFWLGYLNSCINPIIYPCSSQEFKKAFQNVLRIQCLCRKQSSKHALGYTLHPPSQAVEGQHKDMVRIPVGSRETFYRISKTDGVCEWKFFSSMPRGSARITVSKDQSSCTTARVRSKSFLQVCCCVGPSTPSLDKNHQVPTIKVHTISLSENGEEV

[4] = molecular target: Adrenergic receptors; alpha-1 A & B (Homo sapiens) (UniProt P35348+P35368); assay: Ratio of binding affinity towards Alpha1b to Alpha-1A; format: protein assay; in short: as §1
[5] = system: Alpha-1D/Alpha-1A adrenergic receptor (Homo sapiens); assay: Ratio of binding affinity towards Alpha1d to Alpha-1A

pKi [1]	pKi [2]	pKi [3]	Ratio [4]	Ratio [5]	SMILES
6.82	< 5.70	8.91	> 1640	125	COc1cc(N2C(=O)c3ccc(C(=O)NCC(O)CN4CCN(c5ccccc5OC(C)C)CC4)cc3C2=O)cc(OC)c1OC (stereo not given)
7.28	< 5.70	–	–	–	COc1ccc(N2C(=O)c3ccc(C(=O)NC[C@@H](O)CN4CCN(c5ccccc5OC(C)C)CC4)cc3C2=O)cc1
8.00	6.59	9.70	1270	50	CC(C)Oc1ccccc1N1CCN(CCCNC(=O)c2ccc3c(c2)C(=O)N(c2ccc(O)cc2)C3=O)CC1
6.27	< 5.70	7.66	> 90	–	COc1ccccc1N1CCN(CC(O)CNC(=O)c2ccc3c(c2)C(=O)N(c2cccc(F)c2)C3=O)CC1 (stereo not given)
7.20	< 5.70	8.10	> 250	–	CC(C)Oc1ccccc1N1CCN(C[C@H](O)CNC(=O)c2ccc3c(c2)C(=O)N(c2cccc(F)c2)C3=O)CC1
7.82	6.33	9.74	2580	–	CC(C)Oc1ccccc1N1CCN(CCCNC(=O)c2ccc3c(c2)C(=O)N(c2ccc(N(C)C)cc2)C3=O)CC1
7.55	< 5.70	9.06	> 2270	–	CC(C)Oc1ccccc1N1CCN(CC(O)CNC(=O)c2ccc3c(c2)C(=O)N(c2ccc(O)cc2)C3=O)CC1 (stereo not given)
7.25	< 5.70	9.01	> 2040	57	COc1ccc(N2C(=O)c3ccc(C(=O)NCC(O)CN4CCN(c5ccccc5OC(C)C)CC4)cc3C2=O)cc1OC (stereo not given)
7.21	< 5.70	9.18	> 3030	–	Cc1ccc(N2C(=O)c3ccc(C(=O)NCC(O)CN4CCN(c5ccccc5OC(C)C)CC4)cc3C2=O)cc1 (stereo not given)
7.26	6.22	9.02	640	–	CC(C)Oc1ccccc1N1CCN(CC(O)CNC(=O)c2ccc3c(c2)C(=O)N(c2ccc(Cl)cc2)C3=O)CC1 (stereo not given)
7.40	< 5.70	9.10	> 2000	–	CC(C)Oc1ccccc1N1CCN(CC(O)CNC(=O)c2ccc3c(c2)C(=O)N(c2ccc(N(C)C)cc2)C3=O)CC1 (stereo not given)
6.39	< 5.70	8.16	> 290	–	COC(CNC(=O)c1ccc2c(c1)C(=O)N(c1cccc(F)c1)C2=O)CN1CCN(c2ccccc2OC(C)C)CC1 (stereo not given)
7.42	< 5.70	8.74	> 1110	–	CC(C)Oc1ccccc1N1CCN(CC(O)CNC(=O)c2ccc3c(c2)C(=O)N(c2ccc([N+](=O)[O-])cc2)C3=O)CC1 (stereo not given)
7.12	< 5.70	8.82	> 1220	–	CC(C)Oc1ccccc1N1CCN(CC(O)CNC(=O)c2ccc3c(c2)C(=O)N(c2cccc(F)c2)C3=O)CC1 (stereo not given)
6.91	< 5.76	–	–	–	COc1ccc(N2C(=O)c3ccc(C(=O)NC[C@H](O)CN4CCN(c5ccccc5OC(C)C)CC4)cc3C2=O)cc1
6.86	< 5.70	8.37	> 470	–	CCOc1ccccc1N1CCN(CC(O)CNC(=O)c2ccc3c(c2)C(=O)N(c2cccc(F)c2)C3=O)CC1 (stereo not given)
7.19	< 5.70	9.05	> 1820	72	CC(C)Oc1ccccc1N1CCN(CC(O)CNC(=O)c2ccc3c(c2)C(=O)N(c2ccccc2)C3=O)CC1 (stereo not given)
7.29	5.91	8.92	1030	43	CC(C)Oc1ccccc1N1CCN(CC(O)CNC(=O)c2ccc3c(c2)C(=O)N(c2ccc(Cl)c(Cl)c2)C3=O)CC1 (stereo not given)
7.14	5.79	8.83	1110	–	COc1ccccc1N1C(=O)c2ccc(C(=O)NCC(O)CN3CCN(c4ccccc4OC(C)C)CC3)cc2C1=O (stereo not given)
7.12	< 5.70	8.52	> 650	–	CC(C)Oc1ccccc1N1CCN(CC(O)CNC(=O)c2ccc3c(c2)C(=O)N(c2ccc(C(C)(C)C)cc2)C3=O)CC1 (stereo not given)
6.86	< 5.70	9.34	> 4350	–	CC(C)Oc1ccccc1N1CCN(C[C@@H](O)CNC(=O)c2ccc3c(c2)C(=O)N(c2ccc(O)cc2)C3=O)CC1
7.14	< 5.70	9.05	> 2220	–	Cc1cccc(N2C(=O)c3ccc(C(=O)NCC(O)CN4CCN(c5ccccc5OC(C)C)CC4)cc3C2=O)c1 (stereo not given)
6.95	< 5.78	8.82	> 1100	–	CC(C)Oc1ccccc1N1CCN(CC(O)CNC(=O)c2ccc3c(c2)C(=O)N(c2ccc(F)cc2)C3=O)CC1 (stereo not given)
7.39	6.22	9.12	800	54	CC(C)Oc1ccccc1N1CCN(CC(O)CNC(=O)c2ccc3c(c2)C(=O)N(c2cccc(Cl)c2)C3=O)CC1 (stereo not given)
7.29	< 5.70	–	–	–	COc1ccc(N2C(=O)c3ccc(C(=O)NCC(O)CN4CCN(c5ccccc5OC(C)C)CC4)cc3C2=O)cc1 (stereo not given)
